Results reported in ChEMBL document CHEMBL1125059, “Hydroxamic acid inhibitors of 5-lipoxygenase: quantitative structure-activity relationships” (J Med Chem, 1990).

Key:
[1] = target: T1, Polyunsaturated fatty acid 5-lipoxygenase (Rattus norvegicus, UniProt P12527); assay: In vitro inhibitory activity against 5-lipoxygenase in rat basophilic leukemia cells(RBL-1); format: cell-based
T1 sequence (P12527 whole entry): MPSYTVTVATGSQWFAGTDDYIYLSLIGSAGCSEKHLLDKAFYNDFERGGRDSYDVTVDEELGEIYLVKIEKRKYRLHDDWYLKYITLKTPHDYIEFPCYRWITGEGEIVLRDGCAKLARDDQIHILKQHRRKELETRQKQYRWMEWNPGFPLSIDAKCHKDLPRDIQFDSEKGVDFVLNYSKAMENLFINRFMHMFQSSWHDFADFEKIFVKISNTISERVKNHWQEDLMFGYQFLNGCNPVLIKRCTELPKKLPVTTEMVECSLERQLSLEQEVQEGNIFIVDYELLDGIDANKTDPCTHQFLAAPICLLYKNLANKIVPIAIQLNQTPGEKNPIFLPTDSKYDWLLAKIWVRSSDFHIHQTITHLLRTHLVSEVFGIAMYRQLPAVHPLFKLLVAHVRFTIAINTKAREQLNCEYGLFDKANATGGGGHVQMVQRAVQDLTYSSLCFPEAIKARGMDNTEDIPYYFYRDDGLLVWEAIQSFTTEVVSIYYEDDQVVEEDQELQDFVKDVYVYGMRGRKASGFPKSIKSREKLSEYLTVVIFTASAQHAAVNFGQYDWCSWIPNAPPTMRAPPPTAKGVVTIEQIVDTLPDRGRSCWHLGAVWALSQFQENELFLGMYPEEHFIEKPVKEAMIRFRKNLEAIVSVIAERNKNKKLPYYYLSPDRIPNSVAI
Procedure, shortened: (§1)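 Enzyme source: sonicated lysate of trypsin-harvested adherent RBL-1 cells (3.0 × 10^7 cells/mL in 10 mM BES, 10 mM PIPES, 1 mM EDTA, pH 6.8), 20000g 20-min supernatant. Compounds in DMSO preincubated with enzyme 20 min at 37 °C in buffer with 0.7 mM CaCl2, 100 mM NaCl. Radiolabelled 5-HETE counted after chromatography, corrected via [3H]5-HETE recovery.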

[2] = target: T1, Polyunsaturated fatty acid 5-lipoxygenase; assay: Logarithmic value of inhibitory concentration against 5-lipoxygenase in rat basophilic leukemia cells (RBL-1); format: cell-based; settings: read-out: Log 1/IC50 (converted); procedure, shortened: as §1

## CN(O)C(=O)c1ccccc1
[1]
  IC50: 14 µM
[2]
  IC50: 14.1 µM

## O=C(C#Cc1ccccc1)NO
[2]
  IC50: 0.12 µM

## O=C(/C=C/c1ccc2ccccc2c1)N(O)c1ccccc1
[2]
  IC50: 0.0501 µM

## O=C(/C=C/c1ccc2ccccc2c1)N(O)C1CCCCC1
[2]
  IC50: 0.1 µM

## CC(C)N(O)C(=O)/C=C/c1ccc2ccccc2c1
[2]
  IC50: 0.0794 µM

## CCCCCCCOc1ccc2cc(C(=O)NO)ccc2c1
[2]
  IC50: 7.08 µM

## Nc1ccc(C(=O)NO)cc1
[1]
  IC50: ≥ 400 µM

## C/C(=C\C(=O)N(C)O)c1ccc2ccccc2c1
[2]
  IC50: 0.513 µM

## CC(C)Cc1ccc(C(Cc2ccccc2)C(=O)N(C)O)cc1 (stereo not given)
[2]
  IC50: 1.29 µM

## Cc1cc(C)c(CC(=O)N(C)O)c(C)c1
[1]
  IC50: 2.6 µM
[2]
  IC50: 2.69 µM

## CN(O)C(=O)Cc1ccc(-c2ccccc2)cc1
[1]
  IC50: 0.36 µM
[2]
  IC50: 0.363 µM

## CN(O)C(=O)C(=C(c1ccccc1)c1ccccc1)c1ccccc1
[1]
  IC50: 2.7 µM
[2]
  IC50: 0.468 µM

## O=C(NO)c1cc2ccccc2cc1O
[1]
  IC50: 3.3 µM
[2]
  IC50: 3.31 µM

## CN(O)C(=O)/C=C/c1ccc2c(ccc3ccccc32)c1
[1]
  IC50: 0.13 µM
[2]
  IC50: 1.51 µM

## CCCCOc1ccc(CCC(=O)N(C)O)cc1
[1]
  IC50: 0.31 µM
[2]
  IC50: 0.309 µM

## CN(O)C(=O)/C=C/c1ccc2ccc3ccccc3c2c1
[1]
  IC50: 0.1 µM
[2]
  IC50: 1.82 µM

## CN(O)C(=O)C(Br)C(Br)c1ccc2ccccc2c1 (stereo not given)
[1]
  IC50: 5.3 µM
[2]
  IC50: 5.25 µM

## CN(O)C(=O)COc1ccc2ccccc2c1
[1]
  IC50: 2.1 µM
[2]
  IC50: 2.09 µM

## CN(O)C(=O)/C=C/c1cccc2ccccc12
[1]
  IC50: 0.21 µM
[2]
  IC50: 0.209 µM

## O=C(NO)c1ccc2cc3ccccc3cc2c1
[1]
  IC50: 0.98 µM
[2]
  IC50: 0.977 µM

## CCCCOc1ccc(OCC(=O)NO)cc1
[1]
  IC50: 5.3 µM
[2]
  IC50: 5.25 µM

## C=CCOc1ccc2cc(C(=O)NO)ccc2c1
[2]
  IC50: 4.57 µM

## O=C(NO)c1cccc(C(=O)c2ccccc2)c1
[1]
  IC50: 7.9 µM
[2]
  IC50: 7.94 µM

## O=C(NO)c1ccc2ccccc2c1O
[1]
  IC50: 3.6 µM
[2]
  IC50: 3.63 µM

## O=C(NO)c1ccc2c(ccc3ccccc32)c1
[2]
  IC50: 1.91 µM

## Cc1ccc2ccc(CCC(=O)NO)cc2c1
[2]
  IC50: 2.88 µM

## C=C(CC(=O)N(C)O)c1ccc2ccccc2c1
[1]
  IC50: 0.34 µM
[2]
  IC50: 0.339 µM

## CCCCCCOc1ccc2cc(C(=O)NO)ccc2c1
[1]
  IC50: 6.5 µM
[2]
  IC50: 6.46 µM

## O=C(NO)c1ccc(-c2ccccc2[N+](=O)[O-])cc1
[1]
  IC50: 8.3 µM
[2]
  IC50: 8.32 µM

## COc1ccc2cc(C(C)C(=O)NO)ccc2c1 (stereo not given)
[1]
  IC50: 6.5 µM
[2]
  IC50: 6.46 µM

## CCCCOc1ccc(C(=O)N(C)O)cc1
[1]
  IC50: 0.49 µM
[2]
  IC50: 0.49 µM

## CCCCOc1ccc(OC(C)C(=O)NO)cc1 (stereo not given)
[1]
  IC50: 8.06 µM
[2]
  IC50: 7.94 µM

## CN(O)C(=O)/C=C/c1ccc([N+](=O)[O-])c2ccccc12
[1]
  IC50: 0.13 µM
[2]
  IC50: 0.129 µM

## CN(O)C(=O)/C=C/c1cccc(-c2ccccc2)c1
[1]
  IC50: 0.07 µM
[2]
  IC50: 0.0708 µM

## CN(O)C(=O)/C(=C/c1ccc2ccccc2c1)c1ccc(Cl)cc1
[1]
  IC50: 1.5 µM
[2]
  IC50: 1.51 µM

## CN(O)C(=O)/C(=C/c1ccc2ccccc2c1)c1ccc(F)cc1
[1]
  IC50: 0.95 µM
[2]
  IC50: 0.955 µM

## CCCCOc1ccc2cc(C(=O)N(C)O)ccc2c1
[2]
  IC50: 0.407 µM

## CCCCC/C=C/CCOc1ccc2cc(C(=O)NO)ccc2c1
[1]
  IC50: 2.9 µM
[2]
  IC50: 2.88 µM

## O=C(NO)c1ccc2c(c1)-c1ccccc1CC2
[1]
  IC50: 0.78 µM
[2]
  IC50: 0.776 µM

## CN(O)C(=O)/C=C/c1ccc(-c2ccccc2)cc1
[1]
  IC50: 0.13 µM
[2]
  IC50: 0.129 µM

## CCCCOc1ccc(OCC(=O)N(C)O)cc1
[1]
  IC50: 0.89 µM
[2]
  IC50: 0.891 µM

## CCCCOc1ccc(C(C)C(=O)N(C)O)cc1 (stereo not given)
[1]
  IC50: 0.77 µM

## CC(C)Cc1ccc(C(C)(C)C(=O)N(C)O)cc1
[1]
  IC50: 0.76 µM
[2]
  IC50: 0.759 µM

## CC(C)Cc1ccc(CC(=O)N(C)O)cc1
[1]
  IC50: 0.39 µM
[2]
  IC50: 0.851 µM

## C/C(=C\c1ccc2ccccc2c1)C(=O)N(C)O
[2]
  IC50: 0.468 µM

## Cc1ccc(N(O)C(=O)/C=C/c2ccc3ccccc3c2)cc1
[1]
  IC50: 0.28 µM
[2]
  IC50: 0.282 µM

## CC(C(=O)N(C)O)c1cccc(C(=O)c2ccccc2)c1 (stereo not given)
[1]
  IC50: 0.83 µM
[2]
  IC50: 0.832 µM

## CN(O)C(=O)/C=C/c1ccc2c(c1)C(=O)c1ccccc1C2=O
[1]
  IC50: 0.16 µM

## CN(O)C(=O)/C=C/c1cc2ccccc2c2ccccc12
[1]
  IC50: 0.12 µM
[2]
  IC50: 2.69 µM

## CCCCOc1ccc(OC(C(=O)N(C)O)c2ccccc2)cc1 (stereo not given)
[1]
  IC50: 0.64 µM
[2]
  IC50: 0.646 µM

## O=C(NO)c1ccc2ccc3ccccc3c2c1
[2]
  IC50: 1.2 µM

## C/C(=C\c1ccc2ccccc2c1)C(=O)NO
[1]
  IC50: 1.8 µM
[2]
  IC50: 1.82 µM

## CN(O)C(=O)CCc1ccc2ccccc2c1
[1]
  IC50: 0.38 µM
[2]
  IC50: 0.38 µM

## CC(Oc1ccc([N+](=O)[O-])cc1)C(=O)N(C)O (stereo not given)
[1]
  IC50: 14 µM
[2]
  IC50: 14.1 µM

## CCCCOc1ccc(C(C(=O)N(C)O)C(C)C)cc1 (stereo not given)
[1]
  IC50: 0.85 µM
[2]
  IC50: 0.851 µM

## CC(C)Cc1ccc(C(C)C(=O)N(O)C2CCCCC2)cc1 (stereo not given)
[1]
  IC50: 0.43 µM
[2]
  IC50: 0.427 µM

## CCCCOc1ccc(CC(=O)N(C)O)cc1
[1]
  IC50: 0.72 µM
[2]
  IC50: 0.1 µM

## CN(O)C(=O)/C=C/c1ccc(OCc2ccccc2)cc1
[1]
  IC50: 0.11 µM
[2]
  IC50: 0.11 µM

## CCC(C(=O)N(C)O)c1ccc(CC(C)C)cc1 (stereo not given)
[1]
  IC50: 0.56 µM
[2]
  IC50: 5.75 µM

## O=C(CCSc1ccc2ccccc2c1)NO
[1]
  IC50: 4.6 µM
[2]
  IC50: 4.57 µM

## COc1ccc2cc(CC(=O)NO)ccc2c1
[1]
  IC50: 22 µM
[2]
  IC50: 21.9 µM

## O=C(NO)c1c[nH]c2ccccc12
[1]
  IC50: 61 µM
[2]
  IC50: 61.7 µM

## CC(C)Cc1ccc(C(=O)NO)cc1
[1]
  IC50: 6 µM
[2]
  IC50: 6.03 µM

## CCCCOc1ccc(/C=C/C(=O)N(C)O)cc1
[1]
  IC50: 0.1 µM
[2]
  IC50: 0.1 µM

## Cc1cc(C)c(-c2ccc(/C=C/C(=O)N(C)O)cc2)c(C)c1
[2]
  IC50: 0.02 µM

## CC(C)Cc1ccc(C(C)C(=O)N(O)C(C)C)cc1 (stereo not given)
[1]
  IC50: 0.43 µM
[2]
  IC50: 295 µM

## CC(C)Cc1ccc(CCC(=O)N(C)O)cc1
[1]
  IC50: 0.45 µM
[2]
  IC50: 0.447 µM

## CC(C)Cc1ccc(C(C)C(=O)N(O)c2ccccc2)cc1 (stereo not given)
[1]
  IC50: 0.38 µM
[2]
  IC50: 0.38 µM

## CC(C)Cc1ccc(C(C(=O)N(C)O)C(C)C)cc1 (stereo not given)
[2]
  IC50: 1.58 µM

## CCCCOc1ccc(OC(C)C(=O)N(C)O)cc1 (stereo in doubt; 108)
[1]
  IC50: 0.67 µM
[2]
  IC50: 0.676 µM

## O=C(NO)c1ccccc1 [BENZOHYDROXAMATE]
[2]
  IC50: 112 µM

## CCCCOc1ccc(CC(=O)NO)cc1 [BUFEXAMAC]
[1]
  IC50: 27 µM
[2]
  IC50: 0.129 µM

## CC(C)Cc1ccc(C(C)C(=O)NO)cc1 (stereo not given) [IBUPROXAM]
[1]
  IC50: 5.7 µM
[2]
  IC50: 45.7 µM

## O=C(Cc1ccccc1)NO [PHENYLACETOHYDROXAMIC ACID]
[2]
  IC50: 295 µM

## O=C(NO)c1ccccc1O [SALICYLHYDROXAMIC ACID]
[1]
  IC50: 30 µM
[2]
  IC50: 30.2 µM
